Screening results deposited in PubChem BioAssay by several laboratories.
ABCB1 inh = blocks JC-1 efflux by human ABCB1 transporter; actives 0.067% (n = 190,000); P08183; AID 1326; CCRF-Adr cells, flow cytometry; inhibition, % at 6.6 µM; in the data active = inhibition above about 40%;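 note: 0% = vehicle and 100% = reference inhibitor; higher value means more JC-1 retained so stronger ABCB1 efflux block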
ABCG2 inh = blocks JC-1 efflux by human ABCG2 transporter; actives 0.1% (n = 190,000); IgMXP3 cells, flow cytometry; Q9UNQ0; inhibition, % at 6.6 µM;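 active = inhibition above 80%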;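 note: 0% = DMSO and 100% = nicardipine control wells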
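System: two drug-resistant human cell lines, ABCG2 and ABCB1; controls: nicardipine high and DMSO low controls; times: 10 min exposure at 25 °C with rotation, no wash; detection: flow cytometry of retained JC-1 fluorescence; read-out basis: percent efflux inhibition, scaled nicardipine 100% to DMSO 0%; doses: one concentration, 6.6 µM final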
GSH bead fluor = compound fluoresces at 488/530 nm on GSH beads; fluorescence (KMESF) at 10 µM; actives 0.25% (n = 190,000); GSH beads flow cytometry, compound fluorescence 488/530 nm; hits give high values; in the data active = fluorescence above about 89;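 note: glutathione beads carrying GST-tagged Bcl family fusion proteins plus one bare bead set; values are compound well signal with DMSO vehicle wells as background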
Avidin bead fluor = compound fluoresces at 488/530 nm on avidin beads | AID 1775 | fluorescence (KMESF) at 10 µM | actives 0.38% (n = 220,000) | compound fluorescence 488/530 nm, flow cytometry; hits give high values; in the data active = fluorescence above about 47
PKD1 kinase inh = inhibitors of human PKD1 kinase | inhibition, % (test concentration not listed) | PKD1 kinase fluorescence polarization assay | AID 797 | Q15139 | actives 0.056% (n = 200,000)
Target sequence (Q15139 whole entry, looked up): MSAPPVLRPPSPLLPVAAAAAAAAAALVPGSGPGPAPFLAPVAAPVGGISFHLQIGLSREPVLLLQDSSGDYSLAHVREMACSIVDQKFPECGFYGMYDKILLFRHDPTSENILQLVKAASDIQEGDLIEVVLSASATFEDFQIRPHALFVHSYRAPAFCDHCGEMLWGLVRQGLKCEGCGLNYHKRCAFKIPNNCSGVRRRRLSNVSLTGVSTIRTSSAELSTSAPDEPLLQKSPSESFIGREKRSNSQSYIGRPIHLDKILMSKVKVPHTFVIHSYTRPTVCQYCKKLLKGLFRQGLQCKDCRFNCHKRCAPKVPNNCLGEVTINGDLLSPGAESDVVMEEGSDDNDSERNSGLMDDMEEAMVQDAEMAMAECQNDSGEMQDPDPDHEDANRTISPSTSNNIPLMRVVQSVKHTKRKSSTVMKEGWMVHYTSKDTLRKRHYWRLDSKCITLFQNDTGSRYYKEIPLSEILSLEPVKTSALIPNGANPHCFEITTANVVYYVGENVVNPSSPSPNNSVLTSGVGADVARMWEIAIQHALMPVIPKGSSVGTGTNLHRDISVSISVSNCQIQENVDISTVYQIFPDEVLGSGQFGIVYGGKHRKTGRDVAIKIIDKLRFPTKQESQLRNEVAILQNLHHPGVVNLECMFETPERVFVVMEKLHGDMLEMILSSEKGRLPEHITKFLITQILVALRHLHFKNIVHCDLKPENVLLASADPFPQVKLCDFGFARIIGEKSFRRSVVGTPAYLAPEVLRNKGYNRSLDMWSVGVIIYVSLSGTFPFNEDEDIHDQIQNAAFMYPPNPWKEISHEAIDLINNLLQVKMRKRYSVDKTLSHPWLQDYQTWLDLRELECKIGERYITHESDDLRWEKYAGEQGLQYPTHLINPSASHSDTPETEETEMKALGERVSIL
L major viab = Leishmania major promastigote growth inhibition | inhibition, % at 10 µM | Leishmania major promastigotes, resazurin fluorescence viability | actives 9% (n = 200,000);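 note: promastigotes grown with compound for 44 hours at 28 °C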
* hit, by the source's call. The entries come from a sample that favours hits as a whole. Cut-off read from the data, not from the text of the source, unless noted: active = inhibition above about 50%; inactive = the rest.

What do the screens show for `COc1cc(OC)cc(C(=O)N[C@H](C(=O)Nc2nc(-c3ccc(OC)c(OC)c3)cs2)C(C)C)c1`?
Avidin bead fluor: 16

What do the screens show for `CC(C)(C)NCc1ccccc1OCc1cccs1`?
ABCB1 inh: 0; ABCG2 inh: 1; GSH bead fluor: 54; Avidin bead fluor: 5; PKD1 kinase inh: -1; L major viab: 82*

What do the screens show for `COc1cccc(NC(=O)CCSc2ccc(C)cc2)c1`?
ABCB1 inh: 0; ABCG2 inh: 7; GSH bead fluor: 7; Avidin bead fluor: 3; PKD1 kinase inh: -4; L major viab: -3

What do the screens show for `CN(C)C1C(=O)c2ccccc2C1=O`?
ABCB1 inh: 0; ABCG2 inh: 4; GSH bead fluor: 12; Avidin bead fluor: 13; PKD1 kinase inh: -2; L major viab: -1

Results for CC1CCN(S(=O)(=O)c2cccc(C(=O)Nc3ccccc3)c2)CC1 ?
ABCB1 inh: 0; ABCG2 inh: 0; GSH bead fluor: 61; Avidin bead fluor: 26; PKD1 kinase inh: 2; L major viab: 29

How did Cc1ccc(NC(=O)c2ccc3c(c2)C(=O)N(Cc2cccnc2)C3=O)c(C)c1 do in these assays?
ABCB1 inh: 1; ABCG2 inh: 6; GSH bead fluor: 22; Avidin bead fluor: 5; PKD1 kinase inh: -5; L major viab: -6

What do the screens show for `CN(C)S(=O)(=O)c1cccc(NC(=O)CNCC2CCCCC2)c1`?
ABCB1 inh: 0; ABCG2 inh: 1; GSH bead fluor: 72; Avidin bead fluor: 12; PKD1 kinase inh: 1; L major viab: 84*

Results for CCc1ccccc1N(CC(=O)N1CCN(c2ccccc2)CC1)S(C)(=O)=O ?
ABCB1 inh: 2; ABCG2 inh: 5; GSH bead fluor: 31; Avidin bead fluor: 16; PKD1 kinase inh: 7; L major viab: -10

What do the screens show for `CC(=O)Nc1ccc(OCC(O)CN2CCN(Cc3ccccc3)CC2)cc1` (centres undefined)?
ABCB1 inh: 0; ABCG2 inh: 2; GSH bead fluor: 10; Avidin bead fluor: 29; PKD1 kinase inh: -6; L major viab: -8

What do the screens show for `CC(NC(=O)C(c1ccccc1)c1ccccc1)C(=O)N1CCCCC1` (centres undefined)?
ABCB1 inh: 1; ABCG2 inh: 3; GSH bead fluor: 26; Avidin bead fluor: 10; PKD1 kinase inh: 5; L major viab: 52*

What do the screens show for `c1ccc(Nc2c(-c3ccco3)nc3ccccn23)cc1`?
ABCB1 inh: 2; ABCG2 inh: 2; GSH bead fluor: 4; Avidin bead fluor: 14; PKD1 kinase inh: -1; L major viab: 49

What do the screens show for `COc1ccc(/C=C/C(=O)NC(=S)Nc2cc3oc4ccccc4c3cc2OC)cc1`?
ABCB1 inh: -1; ABCG2 inh: -4; GSH bead fluor: 8; Avidin bead fluor: 15; PKD1 kinase inh: -2; L major viab: 50*

Results for Cc1ccc(-n2c(=O)c3sccc3n(CC(=O)NCc3ccco3)c2=O)cc1 ?
ABCB1 inh: 0; ABCG2 inh: 1; GSH bead fluor: 24; Avidin bead fluor: 10; PKD1 kinase inh: -6; L major viab: 0

What do the screens show for `COc1cccc(CN2CCN(C3CCN(c4cccc(C)c4C)CC3)CC2CCO)c1` (centres undefined)?
ABCB1 inh: 2; ABCG2 inh: 0; GSH bead fluor: 50; Avidin bead fluor: 10; PKD1 kinase inh: 0; L major viab: 92*

How did Cc1ccc(C(=O)N/N=C\c2ccc([N+](=O)[O-])o2)cn1 do in these assays?
Avidin bead fluor: 4

Results for O=C(CN1CCCCCC1)NCc1ccccc1 ?
ABCB1 inh: 3; ABCG2 inh: 6; GSH bead fluor: 16; Avidin bead fluor: 10; PKD1 kinase inh: -11; L major viab: 0

What do the screens show for `Cc1ccc(OCCOCCNC(C)(C)C)c([N+](=O)[O-])c1`?
ABCB1 inh: 0; ABCG2 inh: -1; GSH bead fluor: 10; Avidin bead fluor: 15; PKD1 kinase inh: 1; L major viab: 92*

How did CN(c1ccccc1)S(=O)(=O)c1cccc(C(=O)Nc2ccc3c(c2)CCC3)c1 do in these assays?
ABCB1 inh: 1; ABCG2 inh: 4; GSH bead fluor: 12; Avidin bead fluor: 8; PKD1 kinase inh: 3; L major viab: 75*

How did CN1CCCC(CC2Oc3ccccc3Sc3ccccc32)C1 (centres undefined) do in these assays?
ABCB1 inh: 2; ABCG2 inh: 2; GSH bead fluor: 16; Avidin bead fluor: 14; PKD1 kinase inh: -3; L major viab: 100*

Results for O=C1CC(Cc2ccccc2)C(=O)N1CCc1ccc2c(c1)OCO2 (centres undefined) ?
ABCB1 inh: 1; ABCG2 inh: 2; GSH bead fluor: 31; Avidin bead fluor: 19; PKD1 kinase inh: 2; L major viab: 100*

How did CC(C)(CC(=O)O)CC(=O)Nc1cc(-c2ccccc2)[nH]n1 do in these assays?
Avidin bead fluor: 3

How did Nc1cccc(NC(=O)c2cccs2)c1 do in these assays?
ABCB1 inh: -1; ABCG2 inh: -2; GSH bead fluor: 21; Avidin bead fluor: 7; PKD1 kinase inh: -7; L major viab: 2

What do the screens show for `COc1ccccc1CC(Cc1nc2ccccc2[nH]1)c1nc2ccccc2[nH]1` (centres undefined)?
ABCB1 inh: 1; ABCG2 inh: 2; GSH bead fluor: 9; Avidin bead fluor: 9; PKD1 kinase inh: 11; L major viab: 98*

What do the screens show for `COc1cccc(N2CCN(c3c(C#N)c(C(F)(F)F)nn3C)CC2)c1`?
ABCB1 inh: 1; ABCG2 inh: 4; GSH bead fluor: 25; Avidin bead fluor: 12; PKD1 kinase inh: 0; L major viab: 80*

What do the screens show for `CCOCCc1nnc(NC(=O)C(CC)c2ccccc2)s1` (centres undefined)?
ABCB1 inh: 1; ABCG2 inh: 3; GSH bead fluor: 13; Avidin bead fluor: 14; PKD1 kinase inh: 3; L major viab: 4

How did O=S(=O)(NCC(c1cccnc1)N1CCN(Cc2ccccc2)CC1)c1ccccc1 (centres undefined) do in these assays?
ABCB1 inh: 1; ABCG2 inh: 1; GSH bead fluor: 22; Avidin bead fluor: 8; PKD1 kinase inh: -4; L major viab: 83*
